Assay outcomes as filed in PubChem BioAssay.
The entries come from a sample that favours hits as a whole.
UPR CHOP act = activators of apoptotic arm of unfolded protein response (CHOP). actives 0.34% (n = 330,000). CHO-CHOP luciferase reporter, UPR activation, luminescence; percent of tunicamycin response over DMSO baseline. activation, % at 10 µM;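 active means at 10 µM dose, activation of 40% or more, normalized to positive control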
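assay system = CHO CHOP reporter cells | amount = 500 CHO-CHOP cells per well | buffer or medium = F12 with 10% FBS | incubation = 16-18 h cell attachment, then 6 h compound exposure, 37 °C | detection = luminescence read with Steady-Glo | read-out = percent activation relative to tunicamycin control | controls = tunicamycin high control, DMSO low control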
CHOP inh = CHOP inhibition in unfolded protein response. CHO-K1 CHOP-promoter luciferase, tunicamycin-induced, 15-18 h. inhibition, % at 10 µM. actives 3.8% (n = 220,000). AID 2732;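 active means compounds that reduced the stress-induced luciferase reporter signal by more than about 70% of percent inhibition, limit read from the data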
UPR XBP1 act = adaptive UPR (XBP1) activation; CHO-XBP1 luciferase reporter, IRE1-XBP1 UPR activation, luminescence; percent of tunicamycin response, DMSO as zero; actives 0.33% (n = 330,000); activation, % at 20 µM;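 active means versus positive control, 20 µM dose yields 30% or more activation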
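Material: CHO cell line with stable XBP1 luciferase reporter; buffer or medium: F12 medium containing 10% fetal bovine serum; compound: single point, 20 µM final compound, 1% DMSO; incubation: 6 h treatment, 37 °C; measured by: glow luminescence from Steady-Glo reagent; evaluation: activation, % of tunicamycin; control set: tunicamycin high, DMSO low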
VLA-4 inh = inhibition in a human VLA-4 binding assay; VLA-4 expressing cells, ligand binding flow cytometry; inhibition, % (about 7 µM as worked out from the volumes in the protocol); actives 0.2% (n = 330,000); in the data active means inhibition above about 50%
Beta2AR agonist = agonists of human beta-2 adrenergic receptor inducing internalization. P07550. Am2.2-beta2AR cells, FAP receptor internalization, flow cytometry. response, % (concentration not given with the values). actives 0.43% (n = 340,000). AID 504454;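 active means response above a set limit, near 3 SD of response in nonfluorescent compounds, cut at about 42% in these data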
UPR XBP1 confirm = confirmation of adaptive unfolded protein response (XBP1) activators; activation, % at 20 µM; shares compounds with UPR XBP1 act; actives 63% (n = 1,000); CHO-XBP1 IRE1-XBP1 luciferase reporter, luminescence;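 active means reporter signal at least 30% of the positive control's activation in two or more of four replicate wells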
B2AR ag CP1 = activates human beta-2 adrenergic receptor. shares compounds with Beta2AR agonist. Am2.2-beta2AR cells, FAP surface receptor, flow cytometry; active compounds read low. percent response (surface receptor), % at 10 µM. actives 25% (n = 1,100);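 active means surface receptor percent response at or below 58%, roughly 3 SD from nonfluorescent compounds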
B2AR FAP counter = fluorescence artifact in beta-2AR agonist FAP counterscreen | 1,100 tested, under 10 active | calls only at 10 µM | Am2.2 cells, FAP fluorogen flow cytometry; active compounds read low | AID 588765 | shares compounds with Beta2AR agonist;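 active means percent response below a set limit in fluorescence channel 1 and below 50% in channel 8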
Of the large screens only hits and unclear results are named; the others gave an inactive call (follow-up assays come after a bar, where shown); ! = repeats disagree.

CCN(CC)c1ccc(-c2nn3c(-c4ccccc4OC)nnc3s2)cc1	UPR XBP1 act 30.4, Beta2AR agonist 42.1 (no result: CHOP inh) | UPR XBP1 confirm 31.9 | B2AR ag CP1 inactive | B2AR FAP counter inactive
CCOc1ccccc1NC(C)C(=O)NC(=O)NC1CCCCC1 (stereo not drawn)	none (no result: CHOP inh)
CCCCC(=O)Nc1ccc(S(=O)(=O)N2CCCCC2c2cccnc2)cc1 (stereo not drawn)	Beta2AR agonist 128.8 (no result: CHOP inh) | B2AR ag CP1 26.7 | B2AR FAP counter inactive
Cc1c(Br)c([N+](=O)[O-])nn1CCCC(=O)Nc1sc2c(c1C#N)CCC2	Beta2AR agonist 59 | B2AR ag CP1 inactive | B2AR FAP counter inactive
COc1ccc(-n2nc3c(N4CCC(C(=O)NCc5cccc(C)c5)CC4)nnc(C)c3c2C)cc1	Beta2AR agonist 92 (no result: CHOP inh) | B2AR ag CP1 27 | B2AR FAP counter inactive
CC(=O)Nc1ccc(-c2cn3c(n2)SCC3)cc1	Beta2AR agonist 60 (no result: CHOP inh) | B2AR ag CP1 53 | B2AR FAP counter inactive
O=C(NNC(=O)c1c(O)c2ccccc2[nH]c1=O)c1ccccc1Br	none (no result: CHOP inh)
CCS(=O)(=O)c1ncc(Cl)c(C(=O)Nc2ccc(S(=O)(=O)N3CCCC(C)C3)cc2)n1 (stereo not drawn)	Beta2AR agonist 47 (no result: CHOP inh) | B2AR ag CP1 inactive | B2AR FAP counter inactive
Cc1ccc(S(=O)(=O)c2ccc([N+](=O)[O-])o2)cc1	Beta2AR agonist 86 (no result: UPR CHOP act, CHOP inh, UPR XBP1 act, VLA-4 inh) | B2AR ag CP1 16 | B2AR FAP counter inactive
CC(C)c1nc2sc3c(NCc4ccccc4)ncnc3c2c2c1COC(C)(C)C2	none | B2AR ag CP1 inactive | B2AR FAP counter inactive
CCOc1cc(C(=S)N2CCOCC2)ccc1OS(=O)(=O)c1ccccc1[N+](=O)[O-]	none | B2AR ag CP1 inactive | B2AR FAP counter inactive
O=C(Nc1ccc(S(=O)(=O)N2CCCCC2c2cccnc2)cc1)c1c(F)cccc1F (stereo not drawn)	Beta2AR agonist 87.2 | B2AR ag CP1 49.2 | B2AR FAP counter inactive
Cc1cccc2sc(NC(=O)CN(C)S(=O)(=O)c3ccc(Br)s3)nc12	CHOP inh 85, Beta2AR agonist 51 | B2AR ag CP1 inactive | B2AR FAP counter inactive
Cc1ccc(CNc2nc(-c3cccnc3)nc3ccccc23)cc1	none (no result: CHOP inh) | B2AR ag CP1 inactive | B2AR FAP counter inactive
O=C(Nc1cccc(Cl)c1)/C(=C\c1cccnc1)NC(=O)c1ccco1	none
Clc1cccc(Cl)c1CSc1cc2c(nn1)-c1ccccc1CC2	none
Fc1ccc(CNc2nc(-c3cccnc3)nc3ccccc23)cc1	none (no result: CHOP inh) | B2AR ag CP1 inactive | B2AR FAP counter inactive
COC(=O)c1sc2nc(C)cc(C)c2c1N	none
O=C(COc1ccccc1F)N1c2ccccc2CCc2ccccc21	Beta2AR agonist 63 | B2AR ag CP1 15 | B2AR FAP counter inactive
Cc1nc(SCc2nc3c([N+](=O)[O-])cccc3[nH]2)c2oc3ccccc3c2n1	Beta2AR agonist 52 (no result: CHOP inh) | B2AR ag CP1 inactive | B2AR FAP counter inactive
COc1ccc(OC)c(S(=O)(=O)N(C)CC(=O)N2CCN(c3cccc(Cl)c3)CC2)c1	none | B2AR ag CP1 inactive | B2AR FAP counter inactive
COc1ccc(OC)c(S(=O)(=O)N(C)CC(=O)N2CCN(c3ccc(F)cc3)CC2)c1	none | B2AR ag CP1 inactive | B2AR FAP counter inactive
O=C(Nc1ccc(Cl)c(Cl)c1)N(Cc1cccnc1)Cc1ccco1	none
Oc1ccc(C[C@@H]2CNCCN2CCc2cc(C(F)(F)F)cc(C(F)(F)F)c2)cc1	Beta2AR agonist 80 (no result: CHOP inh) | B2AR ag CP1 inactive | B2AR FAP counter inactive
CC(=O)OCCNc1cc(N2CCN(C)CC2)c2noc3c2c1C(=O)c1ccccc1-3	none (no result: UPR CHOP act, UPR XBP1 act, VLA-4 inh)
COc1ccc(S(=O)(=O)N(C)CC(=O)NCCCN2CCOCC2)cc1C	none (no result: UPR CHOP act, CHOP inh, UPR XBP1 act, VLA-4 inh)
Cc1ccc(C(=O)c2ccccc2C(=O)OCC(=O)N2C(C)CCCC2C)cc1 (stereo not drawn)	none (no result: CHOP inh) | B2AR ag CP1 inactive | B2AR FAP counter inactive
